ChEMBL document CHEMBL4814000, “Discovery of β-carboline-(phenylsulfonyl)furoxan hybrids as potential anti-breast cancer agents” (Bioorg Med Chem Lett, 2021)

How the values were obtained:
MCF7 = experiment: Antiproliferative activity against human MCF7 cells assessed as reduction in cell viability incubated for 72 hrs by CCK-8 assay; assay type: functional, cell-based; details: MCF7, 72 h
In short: (§1)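 CCK-8 viability assay on MCF-7 or MDA-MB-231 cells after 72 h compound exposure; IC50 taken as half inhibitory concentration, reported as mean ± SD of three independent experiments.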

MDA-MB-231 = experiment: Antiproliferative activity against human MDA-MB-231 cells assessed as reduction in cell viability incubated for 72 hrs by CCK-8 assay; assay type: functional, cell-based; details: MDA-MB-231, 72 h; in short: as §1

| IC50 (MCF7) | IC50 (MDA-MB-231) | SMILES |
| --- | --- | --- |
| 7.53 µM | 6.75 µM | O=C(NCCOc1no[n+]([O-])c1S(=O)(=O)c1ccccc1)c1cc2c(cn1)[nH]c1ccccc12 |
| 4.64 µM | 7.5 µM | O=C(NCCCOc1no[n+]([O-])c1S(=O)(=O)c1ccccc1)c1cc2c(cn1)[nH]c1ccccc12 |
| 3.8 µM | 2.2 µM | Cc1nc(C(=O)NCC(C)Oc2no[n+]([O-])c2S(=O)(=O)c2ccccc2)cc2c1[nH]c1ccccc12 (stereo not drawn) |
| 19 µM | 15.8 µM | O=C(OCCOCCOc1no[n+]([O-])c1S(=O)(=O)c1ccccc1)c1cc2c(cn1)[nH]c1ccccc12 |
| 2.35 µM | 1.16 µM | COc1ccc(-c2nc(C(=O)OCC#CCOc3no[n+]([O-])c3S(=O)(=O)c3ccccc3)cc3c2[nH]c2ccccc23)cc1 |
| > 30 µM | > 30 µM | O=C(O)c1cc2c(cn1)[nH]c1ccccc12 |
| 4.28 µM | 4.54 µM | Cc1nc(C(=O)OCCCCOc2no[n+]([O-])c2S(=O)(=O)c2ccccc2)cc2c1[nH]c1ccccc12 |
| 8.28 µM | 6.83 µM | O=C(c1cc2c(cn1)[nH]c1ccccc12)N1CCN(CCOc2no[n+]([O-])c2S(=O)(=O)c2ccccc2)CC1 |
| 3.29 µM | 3.47 µM | Cc1nc(C(=O)N2CCN(CCOc3no[n+]([O-])c3S(=O)(=O)c3ccccc3)CC2)cc2c1[nH]c1ccccc12 |
| 5.89 µM | 7.67 µM | Cc1nc(C(=O)OCCOCCOc2no[n+]([O-])c2S(=O)(=O)c2ccccc2)cc2c1[nH]c1ccccc12 |
| 4.88 µM | 2.24 µM | Cc1nc(C(=O)OCCCOc2no[n+]([O-])c2S(=O)(=O)c2ccccc2)cc2c1[nH]c1ccccc12 |
| 4.96 µM | 3.84 µM | Cc1nc(C(=O)NCCOc2no[n+]([O-])c2S(=O)(=O)c2ccccc2)cc2c1[nH]c1ccccc12 |
|  | 2.86 µM | COc1cccc2c1C(=O)c1c(O)c3c(c(O)c1C2=O)C[C@@](O)(C(=O)CO)C[C@@H]3O[C@H]1C[C@H](N)[C@H](O)[C@H](C)O1 [DOXORUBICIN] |
| 3.92 µM | 2.53 µM | COc1ccc(-c2nc(C(=O)OCCOCCOc3no[n+]([O-])c3S(=O)(=O)c3ccccc3)cc3c2[nH]c2ccccc23)cc1 |
| 9.57 µM | 12.5 µM | O=C(OCCCCOc1no[n+]([O-])c1S(=O)(=O)c1ccccc1)c1cc2c(cn1)[nH]c1ccccc12 |
| 2.92 µM | 4.26 µM | COc1ccc(-c2nc(C(=O)OCCCCOc3no[n+]([O-])c3S(=O)(=O)c3ccccc3)cc3c2[nH]c2ccccc23)cc1 |
| 3.92 µM | 4.84 µM | O=S(=O)(c1ccccc1)c1no[n+]([O-])c1S(=O)(=O)c1ccccc1 |
| 11.5 µM | 9.56 µM | O=C(OCCOc1no[n+]([O-])c1S(=O)(=O)c1ccccc1)c1cc2c(cn1)[nH]c1ccccc12 |
| 4.64 µM | 7.96 µM | O=C(OCCCOc1no[n+]([O-])c1S(=O)(=O)c1ccccc1)c1cc2c(cn1)[nH]c1ccccc12 |
| 3.49 µM | 2.86 µM | COc1ccc(-c2nc(C(=O)OCCCOc3no[n+]([O-])c3S(=O)(=O)c3ccccc3)cc3c2[nH]c2ccccc23)cc1 |
| 6.94 µM | 5.97 µM | CC(CNC(=O)c1cc2c(cn1)[nH]c1ccccc12)Oc1no[n+]([O-])c1S(=O)(=O)c1ccccc1 (stereo not drawn) |
| 13.7 µM | 8.87 µM | O=C(OCCCCCCOc1no[n+]([O-])c1S(=O)(=O)c1ccccc1)c1cc2c(cn1)[nH]c1ccccc12 |
| 4.58 µM | 7.46 µM | Cc1nc(C(=O)OCCOc2no[n+]([O-])c2S(=O)(=O)c2ccccc2)cc2c1[nH]c1ccccc12 |
| 2.97 µM | 1.62 µM | Cc1nc(C(=O)NCCCOc2no[n+]([O-])c2S(=O)(=O)c2ccccc2)cc2c1[nH]c1ccccc12 |
| 5.27 µM | 5.89 µM | O=C(OCC#CCOc1no[n+]([O-])c1S(=O)(=O)c1ccccc1)c1cc2c(cn1)[nH]c1ccccc12 |

| SMILES | IC50 (MCF7) | IC50 (MDA-MB-231) |
| --- | --- | --- |
| Cc1nc(C(=O)O)cc2c1[nH]c1ccccc12 [HARMAN-3-CARBOXYLIC ACID] | 19.2 µM | 22.6 µM |
| COc1ccc2c(c1)[nH]c1c(C)nccc12 [HARMINE] | 16.9 µM | 21.9 µM |
